Source: paper PMC8335715 (Medicinal Chemistry Research, 2021)

These molecules were tested against rat lens ALR2 (Rattus norvegicus, UniProt P07943) (assay: ALR2 enzyme inhibition assay). Details: ratio IC50 ALR1 / IC50 ALR2; called SF in text.
Assay type: biochemical
How it was run: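 Rat lens enzyme (male Wistar) was partially purified: homogenised in cold water, spun at 10.000 g, fractionated with ammonium sulfate (40/50/75%). Substrate was D,L-glyceraldehyde in 0.067 M phosphate, pH 6.2, at 30 °C. Substrate started the reaction, and a substrate-free blank corrected NADPH oxidation. Test compound was in NaHCO3 or DMSO (1% final). IC50 came from least-squares fit of the linear semilog portion (25–75% inhibition), at least two experiments. The selectivity index was calculated against kidney-enzyme IC50.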

Selectivity index (ALR1/ALR2) | Structure (SMILES)
< 1 | COc1ccc2nc(/N=C3/NC(=O)C(=Cc4ccc(O)c(OC)c4)S3)sc2c1 [Compound 4, (Z)-5-(4-hydroxy-3-methoxybenzylidene)-2-((6-methoxybenzo[d]thiazol-2-yl)imino) thiazolidin-4-one]
< 1 | COc1ccc(/C=C2\SC(=Nc3nc4ccc(OC)cc4s3)NC2=O)cc1 [Compound 3, (Z)-2-((6-methoxybenzo[d]thiazol-2-yl)imino)-5-(4-methoxybenzylidene)thiazolidin-4-one]
< 1 | COc1ccc2nc(/N=C3/NC(=O)C(=Cc4ccc(O)cc4)S3)sc2c1 [Compound 2, (Z)-5-(4-hydroxybenzylidene)-2-((6-methoxybenzo[d]thiazol-2-yl)imino)thiazolidin-4-one]
